ChEMBL document CHEMBL3992549, “Combretastatin A4-β-Galactosyl Conjugates for Ovarian Cancer Prodrug Monotherapy” (ACS Med Chem Lett, 2017)
Calls of active or inactive are those of the source. No cut-off for these calls is given here.

What was measured:
Homo sapiens [1] = organism: Homo sapiens; assay: Induction of microtubule disruption in human OVCAR3 cells assessed as nuclear fragmentation at 20 to 200 nM after 24 hrs by Alexa Fluor 647/DAPI staining based fluorescence microscopic method; assay type: cell-based
Summary of the method: (§1)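 OVCAR3 cells treated for 24 h, then imaged by confocal fluorescence microscopy. Nuclei were stained directly with DAPI. α-Tubulin was detected with an Alexa Fluor 647-conjugated secondary antibody. Microtubule architecture, cytoskeleton and nuclear morphology (contraction, fragmentation) were scored.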

OVCAR-3 [2] = assay: Cytotoxicity against human OVCAR3 cells assessed as reduction in cell viability after 72 hrs by WST8 assay; assay type: functional, cell-based; details: OVCAR-3, 72 h
Sus scrofa = organism: Sus scrofa; assay: Inhibition of pig brain tubulin polymerization at 5 uM measured every 1 min for 60 mins by HTS assay
OVCAR-3 [3] = assay: Cytotoxicity against human OVCAR3 cells assessed as reduction in cell viability at 200 nM after 48 hrs in presence of beta-galactosidase inhibitor beta-GA by WST8 assay; assay type: functional, cell-based
Summary of the method: (§2)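 β-Galactosidase inhibition condition was 1 mM β-GA present during compound treatment.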

Homo sapiens [4] = organism: Homo sapiens; assay: Induction of microtubule disruption in human OVCAR3 cells assessed as cytoskeleton contraction at 20 to 200 nM after 24 hrs by Alexa Fluor 647/DAPI staining based fluorescence microscopic method; assay type: cell-based; summary of the method: as §1
Beta-galactosidase = molecular target: T1, Beta-galactosidase (Homo sapiens, UniProt P16278); assay: Prodrug activation in PBS buffer assessed as beta-galactosidase (unknown origin) mediated CA4 formation at 0.2 mM after 1 hr by HPLC analysis; details: 200 µM
T1 sequence (P16278 whole entry): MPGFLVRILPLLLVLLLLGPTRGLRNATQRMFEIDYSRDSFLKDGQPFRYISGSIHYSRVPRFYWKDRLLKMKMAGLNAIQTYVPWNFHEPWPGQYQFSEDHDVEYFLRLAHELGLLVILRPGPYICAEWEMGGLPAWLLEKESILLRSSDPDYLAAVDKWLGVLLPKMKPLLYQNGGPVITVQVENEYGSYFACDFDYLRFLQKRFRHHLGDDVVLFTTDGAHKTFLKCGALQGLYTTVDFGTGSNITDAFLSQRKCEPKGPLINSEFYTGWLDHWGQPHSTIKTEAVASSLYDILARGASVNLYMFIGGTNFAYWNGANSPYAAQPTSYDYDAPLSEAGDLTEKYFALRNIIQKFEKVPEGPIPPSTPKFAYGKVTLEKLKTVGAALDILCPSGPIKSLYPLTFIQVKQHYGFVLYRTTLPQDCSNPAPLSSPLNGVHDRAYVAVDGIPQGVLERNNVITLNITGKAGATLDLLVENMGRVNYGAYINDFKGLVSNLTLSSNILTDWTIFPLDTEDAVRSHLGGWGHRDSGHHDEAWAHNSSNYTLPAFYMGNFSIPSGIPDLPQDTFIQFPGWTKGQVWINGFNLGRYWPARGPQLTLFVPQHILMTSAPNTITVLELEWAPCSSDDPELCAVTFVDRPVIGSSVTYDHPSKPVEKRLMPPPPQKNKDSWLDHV

Homo sapiens [5] = organism: Homo sapiens; assay: Induction of microtubule disruption in human OVCAR3 cells assessed as change in microtubule architecture at 20 to 200 nM after 24 hrs by Alexa Fluor 647/DAPI staining based fluorescence microscopic method; assay type: cell-based; summary of the method: as §1
[6] = Cytotoxicity against human OVK18 cells assessed as reduction in cell viability after 72 hrs by WST8 assay; assay type: functional, cell-based; details: OVK18, 72 h
Homo sapiens [7] = organism: Homo sapiens; assay: Induction of microtubule disruption in human OVCAR3 cells assessed as nuclear contraction at 20 to 200 nM after 24 hrs by Alexa Fluor 647/DAPI staining based fluorescence microscopic method; assay type: cell-based; summary of the method: as §1
OVK18 [8] = assay: Cytotoxicity against human OVK18 cells assessed as reduction in cell viability at 200 nM after 48 hrs in presence of beta-galactosidase inhibitor beta-GA by WST8 assay; assay type: functional, cell-based; summary of the method: as §2
Homo sapiens [9] = organism: Homo sapiens; assay: Induction of microtubule disruption in human OVCAR3 cells assessed as nuclear contraction at 10 nM after 24 hrs by Alexa Fluor 647/DAPI staining based fluorescence microscopic method; assay type: cell-based; summary of the method: as §1
Homo sapiens [10] = organism: Homo sapiens; assay: Induction of microtubule disruption in human OVCAR3 cells assessed as change in microtubule architecture at 10 nM after 24 hrs by Alexa Fluor 647/DAPI staining based fluorescence microscopic method; assay type: cell-based; summary of the method: as §1
OVCAR-3 [11] = assay: Cytotoxicity against human OVCAR3 cells assessed as reduction in cell viability at 10 nM after 48 hrs in presence of beta-galactosidase inhibitor beta-GA by WST8 assay; assay type: functional, cell-based; summary of the method: as §2
Homo sapiens [12] = organism: Homo sapiens; assay: Induction of microtubule disruption in human OVCAR3 cells assessed as cytoskeleton contraction at 1 nM after 24 hrs by Alexa Fluor 647/DAPI staining based fluorescence microscopic method; assay type: cell-based; summary of the method: as §1
OVK18 [13] = assay: Cytotoxicity against human OVK18 cells assessed as reduction in cell viability at 10 nM after 48 hrs in presence of beta-galactosidase inhibitor beta-GA by WST8 assay; assay type: functional, cell-based; summary of the method: as §2
Homo sapiens [14] = organism: Homo sapiens; assay: Induction of microtubule disruption in human OVCAR3 cells assessed as nuclear fragmentation at 10 nM after 24 hrs by Alexa Fluor 647/DAPI staining based fluorescence microscopic method; assay type: cell-based; summary of the method: as §1
Homo sapiens [15] = organism: Homo sapiens; assay: Induction of microtubule disruption in human OVCAR3 cells assessed as cytoskeleton contraction at 10 nM after 24 hrs by Alexa Fluor 647/DAPI staining based fluorescence microscopic method; assay type: cell-based; summary of the method: as §1
Homo sapiens [16] = organism: Homo sapiens; assay: Induction of microtubule disruption in human OVCAR3 cells assessed as change in microtubule architecture at 1 nM after 24 hrs by Alexa Fluor 647/DAPI staining based fluorescence microscopic method; assay type: cell-based; summary of the method: as §1

| Structure (SMILES) | Activity (Homo sapiens [1]) | EC50 (OVCAR-3 [2]) [nM] | inhibition (Sus scrofa) | Activity (OVCAR-3 [3]) | Activity (Homo sapiens [4]) | Drug metabolism (Beta-galactosidase) | Activity (Homo sapiens [5]) | EC50 [6] [nM] | Activity (Homo sapiens [7]) | Activity (OVK18 [8]) | Activity (Homo sapiens [9]) | Activity (Homo sapiens [10]) | Activity (OVCAR-3 [11]) | Activity (Homo sapiens [12]) | Activity (OVK18 [13]) | Activity (Homo sapiens [14]) | Activity (Homo sapiens [15]) | Activity (Homo sapiens [16]) |
| --- | --- | --- | --- | --- | --- | --- | --- | --- | --- | --- | --- | --- | --- | --- | --- | --- | --- | --- |
| COc1ccc(/C=C\c2cc(OC)c(OC)c(OC)c2)cc1O[C@@H]1O[C@H](CO)[C@H](O)[C@H](O)[C@H]1O | Active | 69.1 | inactive | inactive | Active | Metabolite_Detected | Active | 252 | Active | inactive |  |  |  |  |  |  |  |  |
| COc1ccc(/C=C\c2cc(OC)c(OC)c(OC)c2)cc1OCc1ccc(O[C@@H]2O[C@H](CO)[C@H](O)[C@H](O)[C@H]2O)cc1 |  | 2.47 | inactive |  |  | Metabolite_Detected |  | 2.67 |  |  | Active | Active | inactive | Active | inactive | Active | Active | inactive |
| COc1ccc(/C=C\c2cc(OC)c(OC)c(OC)c2)cc1O [COMBRETASTATIN A4] |  | 3.45 |  |  |  |  |  | 1.99 |  |  | Active | Active |  |  |  | Active | Active |  |
